Assay results as given in ChEMBL document CHEMBL4390656, “Shooting three inflammatory targets with a single bullet: Novel multi-targeting anti-inflammatory glitazones” (Eur J Med Chem, 2019).
Each block holds one compound with its values, some of them ahead of it. The source made the active and inactive calls. The rule behind the calls is not given here.

Legend:
Rattus norvegicus [1] = species on record: Rattus norvegicus; experiment: Antidiabetic activity in Wistar rat hemi-diaphragm at 2 mg assessed as increase in glucose uptake in absence of insulin by GOD/POD enzymatic method; type: functional, tissue-based
Outline: (§1)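 Wistar rats (150-250 g), fasted overnight, euthanized under ether; diaphragms removed and halved, each half weighed. Glucose in the working solution measured before and after incubation, and uptake taken as initial minus final content at 2 mg drug; expressed as mg/dl/45 min, mean ± SEM.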

Rattus norvegicus [2] = species on record: Rattus norvegicus; experiment: Antidiabetic activity in Wistar rat hemi-diaphragm at 2 mg assessed as increase in insulin-induced glucose uptake by GOD/POD enzymatic method; type: functional, tissue-based; outline: as §1
THP-1 [3] = experiment: Inhibition of PMA-induced human THP1 monocytes differentiation in to macrophages assessed as macrophage metabolic activity up to 300 uM preincubated for 6 hrs before PMA stimulation; type: functional, cell-based
Outline: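 THP-1 cells grown in RPMI-1640 with 10% FBS and seeded at 2×10^5 cells/ml. Drug concentrations applied for 6 h before differentiation with PMA 25 ng/ml for 24 h; wells washed 3x with PBS. Attached cells quantified by MTS viability readout, with a no-PMA blank, normalized to DMSO-pretreated PMA cells. Viability at each drug concentration checked separately over 30 h.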

[4] = Inhibition of soya bean 15-LOX by colorimetric lipoxygenase inhibitor screening assay kit method; design: species or system Glycine max
Outline: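 Soybean 15-LOX activity measured with a colorimetric lipoxygenase inhibitor screening kit per the kit instructions.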

[5] = biological target: T1, Prostaglandin G/H synthase 1 (Ovis aries, UniProt P05979); experiment: Inhibition of ovine COX1 catalytic activity using arachidonic acid as substrate pre-incubated for 10 mins followed by substrate addition and measured after 2 mins by ELISA method
T1 sequence (P05979 whole entry): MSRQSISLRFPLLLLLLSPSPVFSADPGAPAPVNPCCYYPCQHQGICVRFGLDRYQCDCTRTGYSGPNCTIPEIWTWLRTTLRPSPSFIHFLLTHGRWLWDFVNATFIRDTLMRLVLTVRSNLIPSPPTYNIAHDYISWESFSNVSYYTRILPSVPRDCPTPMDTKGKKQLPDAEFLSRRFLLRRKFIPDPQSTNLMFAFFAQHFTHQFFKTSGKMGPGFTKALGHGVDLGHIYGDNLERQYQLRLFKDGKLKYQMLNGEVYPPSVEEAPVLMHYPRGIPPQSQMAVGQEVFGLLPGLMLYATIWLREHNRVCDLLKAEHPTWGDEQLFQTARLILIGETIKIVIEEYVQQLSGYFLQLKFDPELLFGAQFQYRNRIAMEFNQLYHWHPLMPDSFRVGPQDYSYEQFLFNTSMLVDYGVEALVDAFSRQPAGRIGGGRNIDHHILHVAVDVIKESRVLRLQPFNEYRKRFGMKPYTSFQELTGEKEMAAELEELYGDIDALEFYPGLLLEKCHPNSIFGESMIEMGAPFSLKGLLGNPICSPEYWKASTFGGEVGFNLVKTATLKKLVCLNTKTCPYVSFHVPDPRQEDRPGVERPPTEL

[6] = biological target: T2, Peroxisome proliferator-activated receptor gamma (Homo sapiens) (UniProt P37231); experiment: Transactivation of GAL4 DBD-fused human PPARgamma LBD expressed in HEK293 cells at 10 uM after 24 hrs by luciferase reporter gene assay relative to pioglitazone; type: cell-based
T2 sequence (whole entry): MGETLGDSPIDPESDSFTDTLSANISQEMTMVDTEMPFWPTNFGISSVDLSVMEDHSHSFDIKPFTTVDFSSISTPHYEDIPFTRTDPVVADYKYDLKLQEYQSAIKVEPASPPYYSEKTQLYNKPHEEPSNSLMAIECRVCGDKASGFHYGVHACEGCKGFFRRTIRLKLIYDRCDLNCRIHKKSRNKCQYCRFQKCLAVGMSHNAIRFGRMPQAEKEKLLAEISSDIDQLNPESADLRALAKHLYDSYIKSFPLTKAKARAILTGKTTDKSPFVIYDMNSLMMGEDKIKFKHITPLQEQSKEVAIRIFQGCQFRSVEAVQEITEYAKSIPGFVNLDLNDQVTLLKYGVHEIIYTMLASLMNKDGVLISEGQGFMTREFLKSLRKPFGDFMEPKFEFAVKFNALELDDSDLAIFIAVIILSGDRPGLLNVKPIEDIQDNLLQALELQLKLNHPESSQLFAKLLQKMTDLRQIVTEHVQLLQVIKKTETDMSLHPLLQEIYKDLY
Outline: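 HEK293(T) cells transiently co-transfected with a Gal4 DBD–human PPARγ LBD hybrid and a Gal4 UAS-driven Renilla luciferase reporter. […] Luciferase activity normalized to Renilla and expressed as fold induction over vehicle; triplicates, repeated at least three times.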

Rattus norvegicus [7] = experiment: Antiinflammatory activity in rat acute inflammation model assessed as inhibition of formalin-induced paw edema at 5 mg/kg, po measured after 4 hrs relative to celecoxib; type: functional
Outline: (§2)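 Adult female albino rats, 150-250 g, acclimatized 1 week. Compounds given orally at 5 mg/kg body weight; percentage edema inhibition measured after 4 h. Celecoxib and diclofenac sodium served as positive controls.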

Rattus norvegicus [8] = experiment: Antiinflammatory activity in rat acute inflammation model assessed as inhibition of formalin-induced paw edema at 5 mg/kg, po measured after 4 hrs relative to control; type: functional; outline: as §2
THP-1 [9] = experiment: Inhibition of PMA-induced human THP1 monocytes differentiation in to macrophages assessed as macrophage metabolic activity preincubated for 6 hrs before PMA stimulation

SMILES: CCc1ccc(CCOc2ccc(CC3SC(=O)NC3=O)cc2)nc1 (centres undefined)
Activity (Rattus norvegicus [1]): Active
Activity (Rattus norvegicus [2]): Active
inhibition (THP-1 [3]): inactive

IC50 [4]: 10.2 µM
SMILES: CC(Cc1ccc(O)c(O)c1)C(C)Cc1ccc(O)c(O)c1 (centres undefined) [NORDIHYDROGUAIARETIC ACID]

IC50 [4]: 4.34 µM
IC50 [5]: 14.9 µM
SMILES: O=C1NC(=S)S/C1=C\c1ccc(OCc2cn(CC(=O)c3ccc(Br)cc3)nn2)cc1
Activity (Rattus norvegicus [1]): Active
Activity (Rattus norvegicus [2]): Active

IC50 [4]: 4.22 µM
IC50 [5]: 12.4 µM
SMILES: O=C1NC(=S)S/C1=C\c1ccc(OCc2cn(CC(=O)c3ccc(Cl)cc3)nn2)cc1

Activity [6]: 25 to 45%
SMILES: COc1ccc(-n2cc(COc3ccc(/C=C4\SC(=O)NC4=O)cc3)nn2)cc1

SMILES: O=C(O)Cc1ccccc1Nc1c(Cl)cccc1Cl [DICLOFENAC SODIUM]
inhibition in vivo at 5 mg/kg (Rattus norvegicus [7]): 205%
inhibition in vivo at 5 mg/kg (Rattus norvegicus [8]): 52.1%

Activity [6]: 25 to 45%
SMILES: O=C1NC(=O)/C(=C/c2ccc(OCc3cn(Cc4ccc(Br)cc4)nn3)cc2)S1

Activity [6]: 25 to 45%
SMILES: C#CCOc1ccc(/C=C2\SC(=S)NC2=O)cc1

IC50 (THP-1 [9]): 143 µM
SMILES: O=C(O)Cc1ccccc1Nc1c(Cl)cccc1Cl [DICLOFENAC]

IC50 [4]: 4.97 µM
IC50 [5]: 13.6 µM
SMILES: O=C1NC(=O)/C(=C/c2ccc(OCc3cn(CC(=O)c4ccc(Br)cc4)nn3)cc2)S1
Activity (Rattus norvegicus [1]): Active
Activity (Rattus norvegicus [2]): Active

IC50 [5]: 10.9 µM
SMILES: O=C1NC(=O)/C(=C/c2ccc(OCc3cn(CC(=O)c4ccc(Cl)cc4)nn3)cc2)S1

SMILES: Cc1ccc(-c2cc(C(F)(F)F)nn2-c2ccc(S(N)(=O)=O)cc2)cc1 [CELECOXIB]
inhibition in vivo at 5 mg/kg (Rattus norvegicus [8]): 36.8%

SMILES: O=c1c(O)c(-c2ccc(O)c(O)c2)oc2cc(O)cc(O)c12 [QUERCETIN]
IC50 [4]: 3.27 µM

Activity [6]: 25 to 45%
SMILES: O=C1NC(=O)/C(=C/c2ccc(OCc3cn(-c4ccc(Br)cc4)nn3)cc2)S1
